Assay results from ChEMBL document CHEMBL3585285, “Amino Acid Thioester Derivatives: A Highly Promising Scaffold for the Development of Metallo-β-lactamase L1 Inhibitors” (ACS Med Chem Lett, 2015).
pIC50, pKi: −log10 of the molar value. Converted amounts (≈) assume the structure as drawn. The source made the active and inactive calls. No cut-off for these calls is given here.

What was measured:
[1] = Inhibition of NDM1 (unknown origin) overexpressed in Escherichia coli BL21 (DE3) using cefazolin as substrate incubated for 30 mins prior to testing by UV spectrophotometric analysis
Outline: (§1)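 Each enzyme (CcrA or NDM-1) was assayed on cefazolin hydrolysis followed at 262 nm. Initial rates were measured in triplicate with or without inhibitor and averaged. IC50 is the concentration causing 50% loss of activity.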

[2] = Inhibition of Aeromonas veronii bv. sobria ImiS overexpressed in Escherichia coli BL21 (DE3) using imipenem as substrate incubated for 30 mins prior to testing by UV spectrophotometric analysis
Outline: (§2)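 ImiS activity measured as imipenem hydrolysis monitored at 300 nm. Initial rates were taken with and without inhibitor, each in triplicate and averaged. IC50 is the inhibitor concentration giving a 50% drop in enzyme activity.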

[3] = molecular target: Metallo-beta-lactamase type 2 (Bacteroides fragilis) (UniProt P25910); assay: Inhibition of Bacteroides fragilis CcrA overexpressed in Escherichia coli BL21 (DE3) using cefazolin as substrate up to 5 uM incubated for 30 mins prior to testing by UV spectrophotometric analysis; outline: as §1
Escherichia coli [4] = assay: Antibacterial activity against Escherichia coli assessed as cefazolin MIC after 12 hrs by macrodilution broth method (reference value: 64 ug/ml); type: functional
Escherichia coli [5] = assay: Antibacterial activity against Escherichia coli assessed as imipenem MIC after 12 hrs by macrodilution broth method (reference value: 0.5 ug/ml); type: functional
[6] = Inhibition of NDM1 (unknown origin) overexpressed in Escherichia coli BL21 (DE3) assessed as cefazolin MIC at 16 ug/ml after 12 hrs by macrodilution broth method
Outline: (§3)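 MICs of antibiotic were measured with and without inhibitor at a final 16 μg/mL in E. coli BL21(DE3) carrying pMSZ02-CcrA, pET26b-NDM-1, pET26b-ImiS or pET26b-L1, plus plasmid-free BL21(DE3) as a control. Cefazolin was the antibiotic for the CcrA, NDM-1 and L1 strains; imipenem was used for the ImiS strain.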

[7] = molecular target: Metallo-beta-lactamase type 2 (Bacteroides fragilis) (UniProt P25910); assay: Inhibition of Bacteroides fragilis CcrA overexpressed in Escherichia coli BL21 (DE3) assessed as cefazolin MIC at 16 ug/ml after 12 hrs by macrodilution broth method; outline: as §3
[8] = tested on: Aeromonas veronii bv. sobria; assay: Inhibition of Aeromonas veronii bv. sobria ImiS overexpressed in Escherichia coli BL21 (DE3) assessed as imipenem MIC at 16 ug/ml after 12 hrs by macrodilution broth method; outline: as §3
[9] = molecular target: Beta-lactamase L1 (Stenotrophomonas maltophilia) (UniProt P52700); assay: Inhibition of Stenotrophomonas maltophilia L1 overexpressed in Escherichia coli BL21 (DE3) assessed as cefazolin MIC at 16 ug/ml after 12 hrs by macrodilution broth method; outline: as §3
[10] = molecular target: Beta-lactamase L1 (Stenotrophomonas maltophilia) (UniProt P52700); assay: Inhibition of Stenotrophomonas maltophilia L1 overexpressed in Escherichia coli BL21 (DE3) assessed as reduction of cefazolin MIC at 16 ug/ml after 12 hrs by macrodilution broth method relative to cefazolin-treated control; outline: as §3
Beta-lactamase L1 [11] = molecular target: T1, Beta-lactamase L1 (Stenotrophomonas maltophilia, UniProt P52700); assay: Inhibition of Stenotrophomonas maltophilia L1 overexpressed in Escherichia coli BL21 (DE3) using cefazolin as substrate incubated for 30 mins prior to testing by UV spectrophotometric analysis
Beta-lactamase L1 [12] = molecular target: T1, Beta-lactamase L1; assay: Mixed-type inhibition of Stenotrophomonas maltophilia L1 overexpressed in Escherichia coli BL21 (DE3) using cefazolin as substrate incubated for 30 mins prior to testing by Lineweaver-Burk plot analysis
[13] = tested on: Aeromonas veronii bv. sobria; assay: Inhibition of Aeromonas veronii bv. sobria ImiS overexpressed in Escherichia coli BL21 (DE3) using imipenem as substrate up to 5 uM incubated for 30 mins prior to testing by UV spectrophotometric analysis; outline: as §2
Escherichia coli [14] = assay: Antibacterial activity against Escherichia coli after 12 hrs by macrodilution broth method; type: functional
[15] = molecular target: Metallo-beta-lactamase type 2 (Bacteroides fragilis, UniProt P25910); assay: Inhibition of Bacteroides fragilis CcrA overexpressed in Escherichia coli BL21 (DE3) using cefazolin as substrate incubated for 30 mins prior to testing by UV spectrophotometric analysis; outline: as §1
Chain of Metallo-beta-lactamase type 2 (P25910 whole entry): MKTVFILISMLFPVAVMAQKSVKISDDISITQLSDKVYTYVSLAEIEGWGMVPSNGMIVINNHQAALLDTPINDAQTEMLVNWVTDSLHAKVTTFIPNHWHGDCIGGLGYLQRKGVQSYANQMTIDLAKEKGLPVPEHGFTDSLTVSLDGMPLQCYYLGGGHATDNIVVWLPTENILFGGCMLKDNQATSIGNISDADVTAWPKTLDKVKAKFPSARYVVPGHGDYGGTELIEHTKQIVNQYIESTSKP

Chain of Metallo-beta-lactamase type 2 (Bacteroides fragilis) (P25910 whole entry): as above
T1 sequence (P52700 whole entry): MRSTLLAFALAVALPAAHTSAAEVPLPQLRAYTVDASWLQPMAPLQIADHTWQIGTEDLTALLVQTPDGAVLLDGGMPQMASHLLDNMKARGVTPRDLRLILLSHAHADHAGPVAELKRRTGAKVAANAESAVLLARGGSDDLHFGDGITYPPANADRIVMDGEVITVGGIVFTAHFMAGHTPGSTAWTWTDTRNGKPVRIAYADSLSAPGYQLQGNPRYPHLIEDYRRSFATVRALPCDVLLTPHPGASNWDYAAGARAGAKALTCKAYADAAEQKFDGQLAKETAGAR
Chain of Beta-lactamase L1 (Stenotrophomonas maltophilia) (P52700 34-290 limits assumed): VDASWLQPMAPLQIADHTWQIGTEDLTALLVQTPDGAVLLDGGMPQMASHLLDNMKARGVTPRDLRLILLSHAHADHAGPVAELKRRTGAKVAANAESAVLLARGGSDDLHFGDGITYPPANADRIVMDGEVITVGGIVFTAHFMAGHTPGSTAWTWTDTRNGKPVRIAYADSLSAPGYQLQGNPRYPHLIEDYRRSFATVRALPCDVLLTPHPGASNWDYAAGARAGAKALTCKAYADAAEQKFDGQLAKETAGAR

SMILES | pIC50 [1] | pIC50 [2] | inhibition [3] | MIC (Escherichia coli [4]) [µg/mL] | MIC (Escherichia coli [5]) [µg/mL] | MIC [6] [µg/mL] | MIC [7] [µg/mL] | MIC [8] [µg/mL] | MIC [9] [µg/mL] | fold change (FC) [10] | pIC50 (Beta-lactamase L1 [11]) | pKi (Beta-lactamase L1 [12]) | inhibition [13] | MIC (Escherichia coli [14]) [µg/mL] | pIC50 [15]
O=C(O)CSC(=O)CNC(=O)Cc1cccs1 | 4.54 | 4.21 | inactive | 64 | 0.5 | 4 | 4 | 1 | 4 | 2 | 6.08 | 6.55 | – | – | –
O=C(O)CSC(=O)[C@H](CO)NC(=O)Cc1cccs1 | – | 4.22 | inactive | 64 | 0.5 | 8 | 4 | 1 | 4 | 2 | 5.83 | 6.77 | – | – | –
O=C(O)CSC(=O)[C@H](CCCCNC(=O)Cc1cccs1)NC(=O)Cc1cccs1 | – | – | inactive | 64 | 0.5 | 4 | 4 | 2 | 4 | 2 | 5.97 | 6.72 | inactive | – | –
C[C@@H](O)[C@H]1C(=O)N2C(C(=O)O)=C(SCCNC=N)C[C@H]12 [IMIPENEM ANHYDROUS] | – | – | – | – | – | – | – | – | – | – | – | – | – | 0.5 (≈ 1.67 µM) | –
C[C@H](NC(=O)Cc1cccs1)C(=O)SCC(=O)O | 4.02 | 4.33 | inactive | > 64 | 0.5 | 4 | 4 | 1 | 2 | 4 | 6.04 | 6.39 | – | – | –
O=C(O)CSC(=O)[C@H](Cc1c[nH]c2ccccc12)NC(=O)Cc1cccs1 | – | – | inactive | 64 | 0.5 | 8 | 4 | 2 | 2 | 4 | 6.54 | 6.77 | inactive | – | –
CC(C)[C@H](NC(=O)Cc1cccs1)C(=O)SCC(=O)O | 4.91 | 4.72 | – | > 64 | 0.5 | 4 | 4 | 1 | 4 | 2 | 6.35 | 6.55 | – | – | 4.41
CSCC[C@H](NC(=O)Cc1cccs1)C(=O)SCC(=O)O | – | 4.88 | – | > 64 | 0.5 | 8 | 4 | 1 | 2 | 4 | 7.74 | 6.96 | – | – | 3.91
O=C(O)CSC(=O)[C@H](Cc1ccccc1)NC(=O)Cc1cccs1 | 4.44 | 4.18 | inactive | 64 | 0.5 | 8 | 4 | 1 | 4 | 2 | 5.54 | 6.02 | – | – | –
O=C(O)CSC(=O)[C@@H]1CCCN1C(=O)Cc1cccs1 | – | – | inactive | 64 | 0.5 | 8 | 4 | 2 | 2 | 4 | 6.35 | 6.06 | inactive | – | –
Cc1nnc(SCC2=C(C(=O)O)N3C(=O)[C@@H](NC(=O)Cn4cnnn4)[C@H]3SC2)s1 [CEFAZOLIN] | – | – | – | – | – | – | – | – | – | – | – | – | – | 64 (≈ 141 µM) | –
CC(C)C[C@H](NC(=O)Cc1cccs1)C(=O)SCC(=O)O | 4.55 | 5.44 | inactive | 64 | 0.5 | 4 | 4 | 1 | 2 | 4 | 7.16 | 6.68 | – | – | –
